These results are taken from ChEMBL document CHEMBL3425411, “Synthesis of β-Carboline-Based N-Heterocyclic Carbenes and Their Antiproliferative and Antimetastatic Activities against Human Breast Cancer Cells” (J Med Chem, 2015).

SMILES strings stand for the structures. Activity calls are given as the source filed them. The rule behind the calls is not given here.

For test [1], the target named is Mitogen-activated protein kinase; ERK1/ERK2 (Homo sapiens) (UniProt P27361+P28482). Description: Inhibition of ERK1/2 phosphorylation in human MDA-MB-231 cells at 7.5 to 10 uM after 24 hrs by Western blot analysis. It counts as cell-based. Summed up:
(§1)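 MDA-MB-231 cells treated 24 h, then lysed in RIPA buffer. 40 μg protein run on 10–15% SDS–PAGE and transferred to PVDF. Blocked in 5% milk, probed overnight at 4 °C with primary antibodies (phospho- and total ERK1/2, JNK, p38, cleaved caspase-3), then HRP secondary. ECL detection with β-actin as loading control. Blots representative of three experiments.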
In general terms: Immunoblotting shows a protein as a band on a membrane.

Test [2] concerns the target Matrix metalloproteinase-9 (Homo sapiens) (UniProt P14780). Description: Inhibition of MMP-9 in human MDA-MB-231 cells at 1 to 7.5 uM after 24 hrs by gelatin zymographic method. Format: cell-based. Summed up: (§2)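 MDA-MB-231 cells, 1 × 10⁵ per well, treated 24 h with 0, 1, 2.5, 5 or 7.5 μM. Conditioned medium centrifuged and equal protein loaded on 8% SDS–PAGE containing 0.1% gelatin, run at 80 V. Triton X-100 washes, then developed 20 h at 37 °C in Tris-HCl pH 7.5 with NaCl, CaCl₂ and ZnCl₂. Coomassie stain, then destain.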

Test [3] has as its system MDA-MB-231. The test can be described thus: Downregulation of cyclin B expression in human MDA-MB-231 cells at 7.5 to 10 uM after 24 hrs by Western blot analysis. It counts as functional, cell-based. Summed up: (§3)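 Cells were treated for 24 h. Lysates were made in RIPA buffer, and 40 μg protein was resolved on 10–15% SDS-PAGE and transferred to PVDF. Membranes were blocked with 5% milk and probed overnight at 4 °C with primary antibodies, then HRP secondaries. Detection was by ECL with β-actin as loading control. Blots represent three independent experiments.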

The test system of test [4] is MDA-MB-231. Description: Induction of apoptosis in human MDA-MB-231 cells assessed as late apoptotic cells at 10 uM after 24 hrs by annexin V-propidium iodide/Alexa Fluor 488 staining-based flow cytometric analysis (reference value: 2.08 to 3.78%). It counts as functional. Summed up:
(§4)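 MDA-MB-231 cells, about 2 × 10⁵ per well, seeded in triplicate and treated for 24 h in RPMI-1640 with 10% FBS. Stained with Alexa Fluor 488 annexin V and propidium iodide, then read by flow cytometry. AV+/PI+ events were counted as late apoptotic and reported as percentage of cells relative to control. Three independent experiments, mean ± SEM.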
A general note: In flow cytometry, cells or beads pass a laser one at a time.

The target in test [5] is 72 kDa type IV collagenase (Homo sapiens) (UniProt P08253). The test can be described thus: Inhibition of MMP-2 in human MDA-MB-231 cells at 1 to 7.5 uM after 24 hrs by gelatin zymographic method. It counts as cell-based. Summed up: as §2
For test [6], the system named is MDA-MB-231. The test can be described thus: Induction of apoptosis in human MDA-MB-231 cells assessed as late apoptotic cells at 12.5 uM after 24 hrs by annexin V-propidium iodide/Alexa Fluor 488 staining-based flow cytometric analysis (reference value: 2.08 to 3.78%). Format: functional. Summed up:
as §4

In test [7] the test system is MDA-MB-231. Description: Downregulation of survivin expression in human MDA-MB-231 cells at 7.5 to 10 uM after 24 hrs by Western blot analysis. It counts as functional, cell-based. Summed up:
as §3

Test [8] deals with MDA-MB-231. Description: Induction of apoptosis in human MDA-MB-231 cells assessed as PARP cleavage at 7.5 to 10 uM after 24 hrs by Western blot analysis. Format: functional, cell-based. The method in brief: as §3
Test [9] deals with MDA-MB-231. The test can be described thus: Antimigratory activity against human MDA-MB-231 cells at 1 to 7.5 uM after 12 to 24 hrs by wound healing assay. Format: functional, cell-based. Summed up: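 2 × 10⁵ cells were plated in six-well plates and scratched with a 200 μL tip. Debris was removed, then cells were treated (0, 1, 2.5, 5, 7.5 μM; or 0–5 μM). The wound was photographed at 0, 12 and 24 h under 100× phase contrast. Area was measured as percent wound closure versus control. Three independent experiments, mean ± SEM.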

Test [10] has as its system MDA-MB-231. The test can be described thus: Cell cycle arrest in human MDA-MB-231 cells assessed as accumulation at G0/G1 phase at 10 uM after 24 hrs by propidium iodide staining-based flow cytometric analysis (reference value: 44.3 to 47.1%). Format: functional.
The target of test [11] is MAP kinase p38 (Homo sapiens) (UniProt O15264+Q15759+Q16539+P53778). The test can be described thus: Induction of p38 MAPK phosphorylation in human MDA-MB-231 cells at 7.5 to 10 uM after 24 hrs by Western blot analysis. Format: cell-based. Summed up:
as §1

Test [12] relates to MDA-MB-231. The test can be described thus: Upregulation of cleaved caspase-3 expression in human MDA-MB-231 cells at 7.5 to 10 uM after 24 hrs by Western blot analysis. It counts as functional, cell-based. Summed up:
as §1

Test [13] concerns MDA-MB-231. The test can be described thus: Antiinvasive activity against human MDA-MB-231 cells at 2.5 uM after 48 hrs by transwell assay. Format: functional, cell-based. Summed up: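 Matrigel (growth factor reduced, diluted in serum-free medium) coated on 8 μm pore polycarbonate transwell membranes, set 2 h at 37 °C. 30 000 cells/well seeded in RPMI-1640 with 1% FBS plus compound; lower chamber had 10% FBS as chemoattractant. After 48 h, non-invaded cells were swabbed off and invaded cells were methanol-fixed and stained with 0.1% crystal violet. At least 10 random fields were counted and expressed versus control.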

The subject of test [14] is MDA-MB-231. Description: Downregulation of CDC25C expression in human MDA-MB-231 cells at 7.5 to 10 uM after 24 hrs by Western blot analysis. It counts as functional, cell-based. Summed up:
as §3

Test [15] has as its system MDA-MB-231. Description: Downregulation of Bcl-XL expression in human MDA-MB-231 cells at 7.5 to 10 uM after 24 hrs by Western blot analysis. It counts as functional, cell-based. Summed up: as §3
Test [16] deals with MDA-MB-231. Description: Induction of apoptosis in human MDA-MB-231 cells assessed as early apoptotic cells at 12.5 uM after 24 hrs by annexin V-propidium iodide/Alexa Fluor 488 staining-based flow cytometric analysis (reference value: 4.05 to 4.68%). Format: functional.
Test [17] relates to MDA-MB-231. The test can be described thus: Cell cycle arrest in human MDA-MB-231 cells assessed as accumulation at S phase at 10 uM after 24 hrs by propidium iodide staining-based flow cytometric analysis (reference value: 32.5 to 34.7%). Format: functional.
Test [18] relates to MDA-MB-231. Description: Cell cycle arrest in human MDA-MB-231 cells assessed as accumulation at G2/M phase at 10 uM after 24 hrs by propidium iodide staining-based flow cytometric analysis (reference value: 18.2 to 23.1%). It counts as functional.
The test system of test [19] is MDA-MB-231. The test can be described thus: Downregulation of Bcl-2 expression in human MDA-MB-231 cells at 7.5 to 10 uM after 24 hrs by Western blot analysis. It counts as functional, cell-based. The method in brief:
as §3

For test [20], the system named is MDA-MB-231. Description: Downregulation of CDK1 expression in human MDA-MB-231 cells at 7.5 to 10 uM after 24 hrs by Western blot analysis. Format: functional, cell-based. The method in brief:
as §3

The target in test [21] is c-Jun N-terminal kinase, JNK (Homo sapiens) (UniProt P45983+P53779+P45984). The test can be described thus: Inhibition of SAPK/JNK phosphorylation in human MDA-MB-231 cells at 7.5 to 10 uM after 24 hrs by Western blot analysis. Format: cell-based. Summed up: as §1
For test [22], the system named is MDA-MB-231. Description: Cell cycle arrest in human MDA-MB-231 cells assessed as accumulation at G0/G1 phase at 2.5 uM after 24 hrs by propidium iodide staining-based flow cytometric analysis (reference value: 44.3 to 47.1%). It counts as functional.
The subject of test [23] is MDA-MB-231. Description: Downregulation of CDC25C expression in human MDA-MB-231 cells at 5 to 7.5 uM after 24 hrs by Western blot analysis. It counts as functional, cell-based. The method in brief:
as §3

Chain of Mitogen-activated protein kinase; ERK1/ERK2 (Homo sapiens) (P27361 whole entry, looked up): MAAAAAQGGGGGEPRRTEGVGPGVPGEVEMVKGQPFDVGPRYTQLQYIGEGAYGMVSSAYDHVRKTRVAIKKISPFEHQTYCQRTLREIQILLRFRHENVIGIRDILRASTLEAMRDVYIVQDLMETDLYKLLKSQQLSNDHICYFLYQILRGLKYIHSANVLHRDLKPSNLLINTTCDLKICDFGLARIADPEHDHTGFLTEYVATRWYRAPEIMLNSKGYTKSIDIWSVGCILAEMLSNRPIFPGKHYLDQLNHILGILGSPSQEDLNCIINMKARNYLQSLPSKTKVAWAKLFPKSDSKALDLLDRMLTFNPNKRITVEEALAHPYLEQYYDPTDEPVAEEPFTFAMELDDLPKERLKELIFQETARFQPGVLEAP
Chain of Mitogen-activated protein kinase; ERK1/ERK2 (Homo sapiens) (P28482 whole entry, looked up): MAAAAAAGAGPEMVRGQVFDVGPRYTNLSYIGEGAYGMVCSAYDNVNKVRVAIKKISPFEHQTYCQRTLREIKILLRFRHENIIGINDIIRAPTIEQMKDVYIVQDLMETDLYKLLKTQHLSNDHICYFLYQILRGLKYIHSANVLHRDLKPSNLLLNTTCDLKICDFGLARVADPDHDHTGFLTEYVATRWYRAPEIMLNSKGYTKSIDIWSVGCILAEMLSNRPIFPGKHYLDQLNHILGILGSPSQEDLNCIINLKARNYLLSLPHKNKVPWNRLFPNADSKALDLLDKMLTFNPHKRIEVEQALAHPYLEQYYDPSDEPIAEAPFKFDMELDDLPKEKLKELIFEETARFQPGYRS
Chain of 72 kDa type IV collagenase (Homo sapiens) (P08253 110-660 limits assumed): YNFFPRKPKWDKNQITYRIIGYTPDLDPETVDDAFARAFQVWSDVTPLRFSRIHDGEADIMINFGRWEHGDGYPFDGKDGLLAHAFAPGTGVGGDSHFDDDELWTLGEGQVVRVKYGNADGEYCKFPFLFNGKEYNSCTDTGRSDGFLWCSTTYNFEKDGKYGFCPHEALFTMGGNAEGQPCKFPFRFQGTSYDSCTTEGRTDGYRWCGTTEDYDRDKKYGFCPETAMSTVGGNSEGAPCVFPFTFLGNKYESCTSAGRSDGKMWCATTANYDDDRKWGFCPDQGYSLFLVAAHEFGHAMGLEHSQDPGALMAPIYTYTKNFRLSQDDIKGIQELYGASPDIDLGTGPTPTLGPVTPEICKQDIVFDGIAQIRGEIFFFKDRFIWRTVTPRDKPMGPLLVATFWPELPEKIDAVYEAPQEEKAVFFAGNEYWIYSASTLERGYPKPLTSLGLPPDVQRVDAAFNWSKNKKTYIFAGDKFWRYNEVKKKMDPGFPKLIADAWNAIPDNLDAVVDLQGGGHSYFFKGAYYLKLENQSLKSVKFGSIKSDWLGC
Chain of Matrix metalloproteinase-9 (Homo sapiens) (P14780 whole entry): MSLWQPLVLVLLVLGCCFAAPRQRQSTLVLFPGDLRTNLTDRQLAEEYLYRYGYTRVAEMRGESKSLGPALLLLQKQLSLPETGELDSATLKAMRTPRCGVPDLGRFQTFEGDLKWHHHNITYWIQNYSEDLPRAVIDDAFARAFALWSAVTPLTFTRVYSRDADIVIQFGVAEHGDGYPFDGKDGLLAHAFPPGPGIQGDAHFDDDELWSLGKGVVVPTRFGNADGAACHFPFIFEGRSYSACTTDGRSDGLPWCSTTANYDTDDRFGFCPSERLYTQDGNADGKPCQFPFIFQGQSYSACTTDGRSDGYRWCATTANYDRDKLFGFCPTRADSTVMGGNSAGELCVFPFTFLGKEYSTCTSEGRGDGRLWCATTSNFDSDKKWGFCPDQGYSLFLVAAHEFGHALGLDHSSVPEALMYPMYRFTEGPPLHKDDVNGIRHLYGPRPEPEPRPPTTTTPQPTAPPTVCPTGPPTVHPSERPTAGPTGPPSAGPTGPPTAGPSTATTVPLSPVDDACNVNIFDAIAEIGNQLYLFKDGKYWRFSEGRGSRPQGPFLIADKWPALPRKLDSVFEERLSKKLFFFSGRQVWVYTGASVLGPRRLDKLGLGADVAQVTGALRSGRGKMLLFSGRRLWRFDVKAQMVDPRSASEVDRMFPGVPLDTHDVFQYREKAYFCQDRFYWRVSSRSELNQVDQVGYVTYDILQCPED

On to `COC(=O)c1cc2c3ccccc3[nH]c2c2cn(-c3ccc(C(F)(F)F)cc3)c[n+]12.[Cl-]`, for which the inhibition result in test [1], in [2], in test [5] and in [21] was “Active” each time. In addition, the outcome (in the test with MDA-MB-231 [3]; with MDA-MB-231 [7]; with MDA-MB-231 [8]; with MDA-MB-231 [9]; in test [11]; in the test on MDA-MB-231 [12]) was Active. Moreover, the outcome in the test on MDA-MB-231 [13], in the test on MDA-MB-231 [14], in the test with MDA-MB-231 [15], in the test on MDA-MB-231 [19] and with MDA-MB-231 [20] was Active. For the same molecule, the Activity with MDA-MB-231 [4] amounted to 14.31%; with MDA-MB-231 [6], 13.43%; in the test on MDA-MB-231 [10], 31.1%; in the test on MDA-MB-231 [16], 31.17%; with MDA-MB-231 [17] it was 29.7%; in the test with MDA-MB-231 [18] it was 39%. Moreover, the Activity in the test on MDA-MB-231 [22] is given as 50.4%.
Regarding `COC(=O)c1cc2c3ccccc3[nH]c2c2cn(-c3ccc(F)cc3Cl)c[n+]12.[Cl-]`, the Activity turned out to be 11.92% in the test on MDA-MB-231 [4] and 46.7% with MDA-MB-231 [22]. Also, the outcome in the test on MDA-MB-231 [23] was Active.
On to `COC(=O)c1cc2c3ccccc3[nH]c2c2cn(-c3ccc(C)cc3Br)c[n+]12.[Cl-]`, for which the inhibition result in test [1], in test [2], in test [5] and in test [21] was “Active” throughout. For the same molecule, the outcome (in the test with MDA-MB-231 [3]; with MDA-MB-231 [7]; in the test on MDA-MB-231 [8]; in the test on MDA-MB-231 [9]; in [11]; in the test on MDA-MB-231 [12]) was Active. Further, the result in the test with MDA-MB-231 [13], in the test on MDA-MB-231 [14], in the test with MDA-MB-231 [15], with MDA-MB-231 [19] and in the test with MDA-MB-231 [20] was Active. The Activity was determined as 25.32% in the test with MDA-MB-231 [4]; 17.42% in the test with MDA-MB-231 [6]; 35.3% in the test with MDA-MB-231 [10]; 64.96% in the test with MDA-MB-231 [16]; 26.3% with MDA-MB-231 [17]; 38.2% in the test with MDA-MB-231 [18]. The Activity in the test with MDA-MB-231 [22] was 56.8%.
